Test results as given in ChEMBL document CHEMBL1141081, “Discovery and characterization of aminopiperidinecoumarin melanin concentrating hormone receptor 1 antagonists” (J Med Chem, 2005).
“And” between values parts separate entries of the source, which are not always exact repeats. Identical values can stand only once.

How the values were obtained:
[1] = target: T1, Melanin-concentrating hormone receptor 1 (Homo sapiens, UniProt Q99705); assay: Inhibitory concentration aganist melanin concentrating hormone receptor 1 expressed in IMR-32 cells using [125I]MCH; format: cell-based
[2] = target: T1, Melanin-concentrating hormone receptor 1; assay: Inhibition of melanin concentrating hormone receptor 1 mediated [Ca2+] release in IMR-32 cells in Ca+2 release cell assay; format: functional, cell-based
[3] = Brain area under concentration curve after oral administration in diet-induced obese mouse at a dose of 10 mg/kg for 0-24 hr period, n=3; format: ADME, organism-based; design: time < 24 hr, dose 10 mg/kg, route oral; details: in vivo
Summary of the method: (§1)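 Diet-induced obese mice were given a single oral dose of 10 mg/kg. Plasma and brain were sampled over 24 h. […] Values are mean ± SEM, n = 3.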

[4] = Brain area under concentration curve after peroral administration in lean mouse at a dose of 10 mg/kg; format: ADME, organism-based; design: dose 10 mg/kg, route oral; details: in vivo, po
[5] = Plasma area concentration under curve after peroral administration in lean mouse at a dose of 10 mg/kg; format: ADME, organism-based; design: dose 10 mg/kg, route oral; details: po
Summary of the method: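 Single oral dose of 10 mg/kg given to lean mice. Plasma exposure is expressed as AUC, and brain AUC was measured alongside it. Interanimal variability was below 25% for all values.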

[6] = Plasma area under concentration curve after oral administration in diet-induced obese mouse at a dose of 10 mg/kg for 0-24 hr period,n=3; format: ADME, organism-based; design: time < 24 hr, dose 10 mg/kg, route oral; summary of the method: as §1
[7] = Maximum concentration in diet-induced obese mouse brain at 10 mg/kg oral administration; n=3; format: ADME, organism-based; design: dose 10 mg/kg, route oral; summary of the method: as §1
[8] = Plasma area under concentration curve after peroral administration in lean mouse at a dose of 10 mg/kg; format: ADME, organism-based; design: dose 10 mg/kg, route oral; details: po
[9] = Concentration in diet-induced obese mouse brain 12 h after 10 mg/kg oral administration; format: ADME, organism-based; design: dose 10 mg/kg, route oral; details: read-out: C12h; summary of the method: as §1
[10] = Half-life after iv administration at a dose 2.5 mg/kg; format: ADME, organism-based, Canis lupus familiaris; design: dose 2.5 mg/kg, route intravenous; details: dog, in vivo
Summary of the method: (§2)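 Male beagle dogs received a single intravenous bolus of 2.5 mg/kg. Plasma was sampled to derive half-life, Cmax, plasma clearance and AUC0-∞. Values are mean ± SEM.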

[11] = Plasma area under curve after oafter iv administration at a dose 2.5 mg/kg; format: ADME, organism-based, Canis lupus familiaris; design: dose 2.5 mg/kg, route intravenous; details: dog, in vivo; summary of the method: as §2
[12] = tested on: Mus musculus; assay: Percent change in body weight after oral administration at a dose of 30 mg/kg b.i.d. as compare to vehicle (1% Tween-80 in water) observed for 28 days
[13] = Plasma clearance after iv administration at a dose 2.5 mg/kg; format: ADME, organism-based, Canis lupus familiaris; design: dose 2.5 mg/kg, route intravenous; details: dog, read-out: Clp (converted); summary of the method: as §2
[14] = target: Adrenergic receptor alpha-1 (Homo sapiens) (UniProt P35348+P25100+P35368); assay: Non-selective inhibition against adrenergic-alpha-1 receptor at 10 uM; format: protein assay
[15] = tested on: Mus musculus; assay: Percent change in body weight after oral administration at a dose of 10 mg/kg b.i.d. as compare to vehicle (1% Tween-80 in water) observed for 13 days
[16] = Plasma concentration after intravenous infusion at a dose of 8 mg/kg/30 min; format: ADME, organism-based, Canis lupus familiaris; design: route intravenous; details: dog, read-out: Activity
[17] = Plasma concentration after intravenous infusion at a dose of 26 mg/kg/30 min; format: ADME, organism-based, Canis lupus familiaris; design: route intravenous; details: dog, read-out: Activity
[18] = Plasma concentration after intravenous infusion at a dose of 80 mg/kg measured after approximately 12 min; format: ADME, organism-based, Canis lupus familiaris; design: dose 80 mg/kg, route intravenous; details: dog, read-out: Activity
[19] = Bioavailability after oral administration; format: ADME, organism-based, Canis lupus familiaris; details: dog, in vivo, read-out: Activity
[20] = Half-life after oral administration; format: ADME, organism-based, Canis lupus familiaris; details: dog, in vivo
[21] = Peak plasma concentration after oral administration; format: ADME, organism-based, Canis lupus familiaris; design: route oral; details: dog
[22] = target: Voltage-gated inwardly rectifying potassium channel KCNH2 (Homo sapiens, UniProt Q12809); assay: Inhibition of human potassium channel HERG
[23] = tested on: Mus musculus; assay: Drug concentration in brain 1 hr after final dose of 10 mg/kg, administered orally; details: po
[24] = tested on: Mus musculus; assay: Percent change in body weight after oral administration at a dose of 10 mg/kg b.i.d. as compare to vehicle (1% Tween-80 in water) observed for 28 days
[25] = Drug concentration in brain 1 hr after final dose of 10 mg/kg, administered orally; format: ADME, organism-based; design: dose 10 mg/kg, route oral; details: mouse, po, read-out: Activity
Summary of the method: (§3)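 Diet-induced obese mice were dosed orally at 10 or 30 mg/kg b.i.d. for 13 days. Body weight was expressed as % change from vehicle controls. Plasma (μg/mL) and brain (μg/g) drug levels were measured 1 h after the final dose. Values are mean ± SEM, n = 3.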

[26] = target: Dopamine receptor (Homo sapiens) (UniProt P14416+P35462+P21918+P21917+P21728); assay: Non-selective inhibition against dopamine receptor at 10 uM; format: protein assay
[27] = Peak plasma concentration after iv administration at a dose 2.5 mg/kg; format: ADME, organism-based, Canis lupus familiaris; design: dose 2.5 mg/kg, route intravenous; details: dog; summary of the method: as §2
[28] = Drug concentration in plasma 1 hr after final dose of 30 mg/kg administered orally; format: ADME, organism-based; design: dose 30 mg/kg, route oral; details: mouse, po, read-out: Activity; summary of the method: as §3
[29] = Drug concentration in plasma 1 hr after final dose of 10 mg/kg administered orally; format: ADME, organism-based; design: dose 10 mg/kg, route oral; details: mouse, po, read-out: Activity; summary of the method: as §3
[30] = tested on: Mus musculus; assay: Percent change in body weight after oral administration at a dose of 30 mg/kg b.i.d. as compare to vehicle (1% Tween-80 in water) observed for 13 days
[31] = Plasma concentration at the end of the first infusion in dog cardiovascular assay; value is in between 2.75-2.93; format: ADME, Canis lupus familiaris; details: iv
[32] = Plasma concentration at the end of the first infusion in dog cardiovascular assay; value is in between 1.36-1.43; format: ADME, Canis lupus familiaris; details: iv

T1 sequence (Q99705 whole entry): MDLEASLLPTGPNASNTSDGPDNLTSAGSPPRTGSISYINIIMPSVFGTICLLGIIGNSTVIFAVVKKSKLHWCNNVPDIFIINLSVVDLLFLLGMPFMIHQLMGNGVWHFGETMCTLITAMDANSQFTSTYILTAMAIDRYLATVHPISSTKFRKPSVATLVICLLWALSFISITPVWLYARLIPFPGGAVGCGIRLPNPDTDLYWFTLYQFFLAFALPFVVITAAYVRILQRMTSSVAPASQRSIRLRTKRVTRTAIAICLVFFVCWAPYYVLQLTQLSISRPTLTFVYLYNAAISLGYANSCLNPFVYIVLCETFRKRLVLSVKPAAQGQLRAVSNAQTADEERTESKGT
Chain of Voltage-gated inwardly rectifying potassium channel KCNH2 (Q12809 whole entry): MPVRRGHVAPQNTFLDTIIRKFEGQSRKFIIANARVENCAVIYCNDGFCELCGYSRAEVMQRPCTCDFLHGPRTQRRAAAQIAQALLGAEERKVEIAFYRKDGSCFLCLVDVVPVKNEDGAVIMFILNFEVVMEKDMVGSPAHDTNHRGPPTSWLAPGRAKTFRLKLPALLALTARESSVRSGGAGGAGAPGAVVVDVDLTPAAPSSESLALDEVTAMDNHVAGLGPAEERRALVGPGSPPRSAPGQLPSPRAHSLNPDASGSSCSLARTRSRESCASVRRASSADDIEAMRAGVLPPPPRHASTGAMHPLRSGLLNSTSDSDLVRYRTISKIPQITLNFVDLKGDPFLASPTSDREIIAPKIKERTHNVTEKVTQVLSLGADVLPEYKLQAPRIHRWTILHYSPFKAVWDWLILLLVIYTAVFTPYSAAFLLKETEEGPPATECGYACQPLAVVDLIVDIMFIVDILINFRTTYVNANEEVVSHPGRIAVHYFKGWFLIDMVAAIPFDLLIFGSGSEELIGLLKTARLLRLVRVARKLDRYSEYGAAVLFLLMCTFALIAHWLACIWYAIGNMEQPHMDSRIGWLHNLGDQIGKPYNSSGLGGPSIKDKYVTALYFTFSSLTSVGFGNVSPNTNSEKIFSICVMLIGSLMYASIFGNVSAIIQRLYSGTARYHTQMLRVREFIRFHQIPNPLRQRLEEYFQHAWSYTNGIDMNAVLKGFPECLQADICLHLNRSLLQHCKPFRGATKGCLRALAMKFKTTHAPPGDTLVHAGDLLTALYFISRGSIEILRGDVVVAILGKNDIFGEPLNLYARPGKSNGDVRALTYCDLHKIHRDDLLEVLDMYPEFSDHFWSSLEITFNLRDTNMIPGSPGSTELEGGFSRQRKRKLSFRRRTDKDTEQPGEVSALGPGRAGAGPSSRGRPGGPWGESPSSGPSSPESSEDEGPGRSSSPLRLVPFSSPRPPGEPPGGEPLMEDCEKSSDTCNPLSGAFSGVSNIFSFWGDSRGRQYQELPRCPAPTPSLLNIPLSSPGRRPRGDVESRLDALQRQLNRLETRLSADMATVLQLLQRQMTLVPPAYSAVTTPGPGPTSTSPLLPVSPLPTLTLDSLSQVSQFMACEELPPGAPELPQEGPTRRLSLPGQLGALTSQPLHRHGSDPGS

## Cn1ccc2ccc(CN3CCC(/N=c4\cc(O)oc5ccc(Cl)cc45)CC3)cc21
[1]
  IC50: 60 nM
[2]
  IC50: 162 nM

## O=c1cc(NC2CCN(Cc3ccc4ocnc4c3)CC2)c2cc(Cl)ccc2o1
[1]
  IC50: 3 nM
[3]
  AUC: 0 µg·h/g
[2]
  IC50: 163 nM

## O=c1cc(NC2CCN(Cc3ccc4ccccc4c3)CC2)c2cc(Cl)ccc2o1
[1]
  IC50: 21 nM
[2]
  IC50: 92 nM

## O=c1cc(NC2CCN(Cc3ccc4cc[nH]c4c3)CC2)c2cc(Cl)ccc2o1
[1]
  IC50: 24 nM
[2]
  IC50: 28 nM

## O=c1cc(NC2CCN(C/C=C/c3ccccc3)CC2)c2cc(Cl)ccc2o1
[1]
  IC50: 9 nM
[4]
  AUC: 2.6 µg·h/g
[2]
  IC50: 211 nM
[5]
  AUC: 1920 ng·h/mL

## O=c1cc(NC2CCN(Cc3ccc4c(c3)CCO4)CC2)c2cc(Cl)ccc2o1
[1]
  IC50: 27 nM
[3]
  AUC: 0.449 µg·h/g
[6]
  AUC at 24 h: 621 ng·h/mL
[2]
  IC50: 41 nM
[7]
  Cmax: 294 ng/g

## COc1ccc2oc(O)c/c(=N\C3CCN(C/C=C/c4ccccc4)CC3)c2c1
[1]
  IC50: 4 nM
[4]
  AUC: 0.43 µg·h/g
[2]
  IC50: 44 nM
[8]
  AUC: 980 ng·h/mL

## O=c1cc(NC2CCN(C/C=C/c3ccccc3)CC2)c2ccccc2o1
[1]
  IC50: 191 nM
[2]
  IC50: 1040 nM

## O=c1cc(NC2CCN(Cc3ccc4c(c3)OC(F)(F)O4)CC2)c2cc(Cl)ccc2o1
[1]
  IC50: 19 nM
[2]
  IC50: 581 nM

## O=c1cc(NC2CCN(Cc3ccc4[nH]ccc4c3)CC2)c2cc(Cl)ccc2o1
[1]
  IC50: 7 nM
[3]
  AUC: 1.18 µg·h/g
[6]
  AUC at 24 h: 2870 ng·h/mL
[2]
  IC50: 63 nM
[7]
  Cmax: 182 ng/g
[9]
  concentration at 12 h: 18 ng/g

## O=c1cc(NC2CCN(Cc3ccc4c(c3)OCO4)CC2)c2cc(Cl)ccc2o1
[10]
  half-life: 3.9 h
[1]
  IC50: 2 nM
[11]
  AUC: 2660 ng·h/mL
[6]
  AUC at 24 h: 6350 ng·h/mL
[12]
  % change: -31%
[13]
  clearance: 15.8 mL/min/kg
[2]
  IC50: 28 nM
[14]
  inhibition: 75% and 69%
[15]
  % change: -6.9%
[16]
  concentration at 0.5 h: 3330 ng/mL
[17]
  concentration at 0.5 h: 11800 ng/mL
[18]
  concentration at 0.2 h: 19900 ng/mL
[7]
  Cmax: 454 ng/g
[19]
  bioavailability: 48%
[20]
  half-life: 4.4 h
[21]
  Cmax: 200 ng/mL
[22]
  IC50: 2250 nM
[23]
  concentration at 1 h: 6460 ng/g
[24]
  % change: -16%
[25]
  concentration at 1 h: 2210 ng/g
[9]
  concentration at 12 h: 175 ng/g
[26]
  inhibition: 60%
[27]
  Cmax: 1600 ng/mL
[28]
  concentration at 1 h: 6010 ng/mL
[29]
  concentration at 1 h: 2000 ng/mL
[30]
  % change: -18.2%

## COc1ccc2oc(O)c/c(=N\C3CCN(Cc4ccc5c(c4)OCO5)CC3)c2c1
[2]
  IC50: 11 nM
[31]
  Activity: 2.84 µg/mL
[32]
  Activity: 2.84 µg/mL

## O=c1cc(NC2CCN(Cc3ccc4sccc4c3)CC2)c2cc(Cl)ccc2o1
[1]
  IC50: 6 nM
[2]
  IC50: 189 nM

## O=c1cc(NC2CCN(Cc3ccc4ncoc4c3)CC2)c2cc(Cl)ccc2o1
[1]
  IC50: 75 nM
[2]
  IC50: 461 nM

## CC(C)(C)c1ccc(CN2CCC(/N=c3\cc(O)oc4ccc(Cl)cc34)CC2)cc1
[2]
  IC50: > 10000 nM
